Experimental data: ChEMBL document CHEMBL1121868, “Synthesis and biological effects of acyclic pyrimidine nucleoside analogues” (J Med Chem, 1981)

Experiments:
Format in all cases: functional, organism-based
Escherichia coli [1] = experiment: In vitro inhibition of Escherichia coli K-12 growth.
Escherichia coli [2] = experiment: In vitro concentration required for growth inhibition of Escherichia coli K-12 strain resistant to 10e-3 M 5-flourouracil
In short: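 In vitro growth assay on an E. coli K-12 strain resistant to 10^-3 M 5-fluorouracil. IC50 is the concentration giving 50% inhibition of E. coli K-12 growth. The growth procedure follows earlier published methods.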

Escherichia coli [3] = experiment: In vitro concentration required for growth inhibition of 5-fluorouracil resistant strain of Escherichia coli in presence of cytidine metabolite at 10e-3 M concentration.
Escherichia coli [4] = experiment: In vitro concentration required for growth inhibition of 5-fluorouracil resistant strain of Escherichia coli in presence of uridine metabolite at 10e-3 M concentration.
Escherichia coli [5] = experiment: In vitro concentration required for growth inhibition of 5-fluorouracil resistant strain of Escherichia coli in presence of 2'-deoxyuridine metabolite at 10e-3 M concentration.
Escherichia coli [6] = experiment: In vitro concentration required for growth inhibition of 5-fluorouracil resistant strain of Escherichia coli in presence of thymidine metabolite at 10e-3 M concentration.
Escherichia coli [7] = experiment: In vitro concentration required for growth inhibition of 5-fluorouracil resistant strain of Escherichia coli in presence of uracil metabolite at 10e-3 M concentration.
Escherichia coli [8] = experiment: In vitro concentration required for growth inhibition of 5-fluorouracil resistant strain of Escherichia coli in presence of 2'-deoxycytidine metabolite at 10e-3 M concentration.
Escherichia coli [9] = experiment: In vitro concentration required for growth inhibition of 5-fluorouracil resistant strain of Escherichia coli in presence of thymine metabolite at 10e-3 M concentration.
Escherichia coli [10] = experiment: In vitro concentration required for growth inhibition of 5-fluorouracil resistant strain of Escherichia coli in presence of cytosine metabolite at 10e-3 M concentration.

| SMILES | IC50 (Escherichia coli [1]) [µM] | also measured |
| --- | --- | --- |
| [N-]=[N+]=NCCOCn1ccc(N)nc1=O | 440 |  |
| NCCOCn1ccc(N)nc1=O | > 1000 |  |
| Cn1ccc(=O)n(C)c1=O | 15 |  |
| NC(=O)OCCOCn1ccc(N)nc1=O | 910 |  |
| Nc1ccn(COCCO)c(=O)n1 | 87 |  |
| CC(=O)Nc1ccn(COCCO)c(=O)n1 | > 1000 |  |
| CC(=O)Nc1ccn(COCCOC(=O)Oc2ccccc2)c(=O)n1 | > 1000 |  |
| CCCCCCC(C(C)=O)n1ccc(N)nc1=O (configuration not stated) | 30 |  |
| Cc1cn(COCCOC(=O)c2ccccc2)c(=O)[nH]c1=O | 860 |  |
| COc1ccn(C)c(=O)n1 | 61 |  |
| O=c1[nH]c(=O)n(COCCO)cc1F | 1.2 | IC50 (Escherichia coli [2]): 4.2 µM; IC50 (Escherichia coli [3]): 9.1 µM; IC50 (Escherichia coli [4]): 240 µM; IC50 (Escherichia coli [5]): 370 µM; IC50 (Escherichia coli [6]): 1000 µM; IC50 (Escherichia coli [7]): 8.4 µM; IC50 (Escherichia coli [8]): 9.5 µM; IC50 (Escherichia coli [9]): 730 µM; IC50 (Escherichia coli [10]): 7.4 µM |
| CC(C)n1ccc(N)nc1=O | > 1000 |  |
| CC(=O)C(C)n1ccc(N)nc1=O (configuration not stated) | 560 |  |
| O=C(OCCOCn1ccc(=O)[nH]c1=O)c1ccccc1 | 100 |  |
| CC(=O)Nc1ccn(COCCN=[N+]=[N-])c(=O)n1 | > 1000 |  |
| Nc1ccn(COCCOC(=O)c2ccccc2)c(=O)n1 | 900 |  |
| Cc1cn(COCCN)c(=O)[nH]c1=O | 310 |  |
| O=c1ccn(COCCO)c(=O)[nH]1 | 320 |  |
| CN(C)c1ccn(C)c(=O)n1 | 80 |  |
| Cc1cn(COCCO)c(=O)[nH]c1=O | > 1000 |  |
| O=C(OCCOCn1cc(F)c(=O)[nH]c1=O)c1ccccc1 | 9 | IC50 (Escherichia coli [2]): 180 µM |
| Cc1cn(COCCN=[N+]=[N-])c(=O)[nH]c1=O | 250 |  |
